Assay results as given in ChEMBL document CHEMBL4130504, “Discovery of new indomethacin-based analogs with potentially selective cyclooxygenase-2 inhibition and observed diminishing to PGE2 activities” (Eur J Med Chem, 2017).

Tests used:
[1] = system: Rattus norvegicus; experiment: Ulcerogenicity in albino rat assessed as at 30 umol/kg, po administered daily for 3 successive days in two equal doses at 0 and 12 hrs measured at 6 hrs post last dose by magnifying lens based assay relative to control; type: toxicity, organism-based; conditions: in vivo
Procedure, shortened: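 Male albino rats, 100-120 g, fasted 12 h, six per group. Compound given orally at 30 µmol/kg/day as two equal doses at 0 and 12 h for three days. Controls got 1% gum acacia. Killed 6 h after last dose. Stomach opened along the greater curvature, washed with cold saline and examined under a magnifying lens for hyperemia, hemorrhage, erosion or ulcer. % ulceration = ulcer-bearing animals ×100/group total.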

[2] = system: Rattus norvegicus; experiment: Antiinflammatory activity in albino rat assessed as protection against carrageenan-induced paw edema at 10 umol/kg, sc pretreated for 1 hr followed by carrageenan challenge measured after 4 hrs by plethysmometer (reference value: 0%); type: functional
Procedure, shortened: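 Male albino rats, 120-150 g, six per group. Compound in DMSO given subcutaneously at 10 µmol/kg 1 h before subplantar injection of 2% carrageenan in 0.9% saline. Controls got DMSO alone. Paw volume read by plethysmometer right after carrageenan and 4 h later. % protection = (Vc−Vd)×100/Vc from the 0–4 h increase. Mean ± SEM, Student's t-test.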

[3] = system: Rattus norvegicus; experiment: In vivo inhibition of rat COX-2 assessed as decrease in plasma PGE2 level by EIA relative to control; type: functional
Procedure, shortened: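 Plasma from heparinized rat blood, spun at 12,000 g for 2 min, then frozen until use. PGE2 measured by competitive enzyme immunoassay with a monoclonal anti-PGE2 antibody at room temperature, read at 405 nm. Expressed as % inhibition ± SEM.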

[4] = Inhibition of dog kidney microsomal COX assessed as PGE2 level using arachidonic acid as substrate preincubated for 5 to 15 mins followed by substrate addition measured after 40 mins by radio immunoassay; parameters: species or system Canis lupus familiaris
Procedure, shortened: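 Dog kidney microsomes: tissue homogenized and sonicated in phosphate buffer pH 7.1 with EDTA/PMSF, 100,000g pellet collected. Arachidonic acid added, 40 min at room temperature. Stopped with 1 N HCl, neutralized, PGE2 by radioimmunoassay. COX activity = PGE2 with arachidonic acid minus ethanol vehicle. IC50 from three separate experiments, mean ± SEM.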

[5] = target: T1, Cyclooxygenase (Rattus norvegicus, UniProt P35355+Q63921); experiment: Inhibition of rat kidney microsomal COX assessed as PGE2 level using arachidonic acid as substrate preincubated for 5 to 15 mins followed by substrate addition measured after 40 mins by radio immunoassay
T1 sequence (P35355 whole entry): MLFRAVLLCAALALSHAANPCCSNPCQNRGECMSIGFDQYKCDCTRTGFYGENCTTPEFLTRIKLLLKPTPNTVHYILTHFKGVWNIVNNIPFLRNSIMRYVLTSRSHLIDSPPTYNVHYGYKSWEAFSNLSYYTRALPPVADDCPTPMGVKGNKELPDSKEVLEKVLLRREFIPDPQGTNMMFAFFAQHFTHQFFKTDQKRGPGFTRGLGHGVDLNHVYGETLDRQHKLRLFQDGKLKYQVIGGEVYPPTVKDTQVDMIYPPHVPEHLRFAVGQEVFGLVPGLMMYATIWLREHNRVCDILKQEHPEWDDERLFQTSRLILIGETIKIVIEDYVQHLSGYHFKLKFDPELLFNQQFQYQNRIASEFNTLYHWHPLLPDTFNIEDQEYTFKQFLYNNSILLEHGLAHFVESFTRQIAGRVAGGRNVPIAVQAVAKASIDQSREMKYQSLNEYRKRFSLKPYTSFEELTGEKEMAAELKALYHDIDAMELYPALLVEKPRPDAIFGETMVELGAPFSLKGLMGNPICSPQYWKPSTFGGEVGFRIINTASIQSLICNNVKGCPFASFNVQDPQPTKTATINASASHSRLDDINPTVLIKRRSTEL
T1 sequence (Q63921 whole entry): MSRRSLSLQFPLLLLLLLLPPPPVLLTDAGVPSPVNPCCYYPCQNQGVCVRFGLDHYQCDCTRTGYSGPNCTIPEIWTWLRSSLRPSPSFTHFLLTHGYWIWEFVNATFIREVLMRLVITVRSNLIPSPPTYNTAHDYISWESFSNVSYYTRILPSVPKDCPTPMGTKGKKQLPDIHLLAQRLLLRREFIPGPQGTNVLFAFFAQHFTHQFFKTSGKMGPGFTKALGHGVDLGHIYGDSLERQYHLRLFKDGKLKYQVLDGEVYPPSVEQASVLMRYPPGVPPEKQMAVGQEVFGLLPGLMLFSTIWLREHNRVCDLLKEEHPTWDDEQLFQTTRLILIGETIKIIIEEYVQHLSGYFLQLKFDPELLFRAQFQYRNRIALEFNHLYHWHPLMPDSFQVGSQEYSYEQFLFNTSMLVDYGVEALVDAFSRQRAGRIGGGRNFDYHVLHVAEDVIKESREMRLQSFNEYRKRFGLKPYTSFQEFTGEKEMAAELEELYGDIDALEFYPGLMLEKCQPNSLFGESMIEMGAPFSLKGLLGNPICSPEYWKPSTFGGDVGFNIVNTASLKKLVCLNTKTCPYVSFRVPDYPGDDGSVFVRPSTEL

[6] = system: Rattus norvegicus; experiment: Antiinflammatory activity in sc dosed Sprague-Dawley rat assessed as inhibition of cotton pellet-induced granuloma after 7 days; type: functional
Procedure, shortened: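 Adult male Sprague-Dawley rats, 120-140 g, six per group, acclimated one week. Cotton pellets (35 ± 1 mg) soaked with 0.01 mmol compound in chloroform, dried, then loaded with penicillin G/dihydrostreptomycin. Two pellets implanted subcutaneously, one per axilla, under mild anesthesia. Pellets with granuloma removed at day 7, dried 48 h at 60 °C and weighed. ED50 from dose-response at 4, 7, 10 and 15 µmol.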

Structure (SMILES)	Activity [1]	Activity [2]	inhibition (INH) [3]	IC50 [4]	IC50 [5]	ED50 [6]
COc1ccc2c(c1)c1c(n2Cc2ccc(Cl)cc2)CC(C)(C)CC1=O	11.2%	80.36%	81.16%	77 nM	132 nM	17.27 µmol
CS(=O)(=O)c1ccc2c(c1)c1c(n2S(=O)(=O)c2ccc(Cl)cc2)CCCC1	2.9%	85.32%	88.2%	40 nM	79 nM	18.67 µmol
CS(=O)(=O)c1ccc2c(c1)c1c(n2S(=O)(=O)c2ccc(Cl)cc2)CCCC1=O	11.29%	81.88%	84.11%	53 nM	104 nM	22.33 µmol
COc1ccc2c(c1)c1c(n2C(=O)c2ccc(Cl)cc2)CC(C)(C)CC1=O	13.18%	79.66%	80.24%	80 nM	141 nM	28.27 µmol
CS(=O)(=O)c1ccc2c(c1)c1c(n2Cc2ccc(Cl)cc2)CCCC1=O	5.4%	83.1%	86.39%	45 nM	93 nM	19.2 µmol
COc1ccc2c(c1)c(CC(=O)O)c(C)n2C(=O)c1ccc(Cl)cc1 [INDOMETHACIN]	–	–	98.29%	–	–	9.568 µmol
CS(=O)(=O)c1ccc2c(c1)c1c(n2Cc2ccc(Cl)cc2)CCCC1	4.48%	87.55%	89.43%	39 nM	56 nM	14.56 µmol
CS(=O)(=O)c1ccc2c(c1)c1c(n2C(=O)c2ccc(Cl)cc2)CCCC1=O	3.28%	88.06%	91.29%	34 nM	48 nM	12.38 µmol
CS(=O)(=O)c1ccc2c(c1)c1c(n2C(=O)c2ccc(Cl)cc2)CCCC1	12.45%	80.97%	83.19%	56 nM	116 nM	25.67 µmol
COc1ccc2c(c1)c1c(n2S(=O)(=O)c2ccc(Cl)cc2)CC(C)(C)CC1=O	20.12%	80.67%	82.16%	61 nM	128 nM	26.88 µmol
Cc1ccc(-c2cc(C(F)(F)F)nn2-c2ccc(S(N)(=O)=O)cc2)cc1 [CELECOXIB]	2.11%	96.73%	77.25%	112 nM	–	86.11 µmol
